Reference: ChEMBL document CHEMBL4325831, “Novel Pyrrole-Imidazole Polyamide Hoechst Conjugate Suppresses Epstein-Barr Virus Replication and Virus-Positive Tumor Growth” (J Med Chem, 2018)
The source made the active and inactive calls. The calls are words filed in the database; no cut-off is given here.

What was measured:
[1] = Inhibition of recombinant EBNA1 binding to biotin-labeled Epstein-Barr virus OriP hairpin DNA EBNA1 site 1 assessed as dissociation constant by SPR assay; set-up: species or system human gammaherpesvirus 4
[2] = Inhibition of recombinant EBNA1 binding to biotin-labeled Epstein-Barr virus OriP hairpin DNA EBNA1 site 1 mutant assessed as dissociation constant by SPR assay; set-up: species or system human gammaherpesvirus 4
Procedure, shortened: (§1)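 SPR on a streptavidin-coated chip (about 16 000 RU) carrying biotinylated short hairpin DNA, loaded at 200 nM and immobilized to about 700–900 RU. Run in HBS-EP (10 mM HEPES pH 7.4, 150 mM NaCl, 3 mM EDTA, 0.005% P20) at 25 °C. Polyamides were diluted first in ultrapure water, then into a concentration gradient. ka and kd were fitted from sensorgrams.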

[3] = Inhibition of recombinant EBNA1 binding to biotin-labeled Epstein-Barr virus OriP hairpin DNA EBNA1 site 2 assessed as dissociation constant by SPR assay; set-up: species or system human gammaherpesvirus 4
[4] = Inhibition of recombinant EBNA1 binding to biotin-labeled Epstein-Barr virus OriP hairpin DNA EBNA1 site 2 mutant assessed as dissociation constant by SPR assay; set-up: species or system human gammaherpesvirus 4; procedure, shortened: as §1
[5] = system: human gammaherpesvirus 4; test: Inhibition of recombinant EBNA1 binding to biotin-labeled Epstein-Barr virus OriP hairpin DNA EBNA1 site 1 assessed as reduction in RU increase at 200 nM by SPR assay
Procedure, shortened: (§2)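 SPR in HBS-EP (10 mM HEPES pH 7.4, 150 mM NaCl, 3 mM EDTA, 0.005% P20) at 25 °C. Biotin hairpin DNA (200 nM) captured at 700–900 RU on streptavidin. Polyamide (200 nM) injected at 25 μL/min for 4 min with no dissociation phase, then 100 nM recombinant EBNA1 for 3 min. Relative reduction in RU rise recorded.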

[6] = system: human gammaherpesvirus 4; test: Inhibition of recombinant EBNA1 binding to biotin-labeled Epstein-Barr virus OriP hairpin DNA EBNA1 site 2 assessed as reduction in RU increase at 200 nM by SPR assay; procedure, shortened: as §2
[7] = system: Human gammaherpesvirus 4; test: Inhibition of Epstein-Barr virus-induced human Raji cell proliferation assessed reduction in cell viability at 10 uM measured at day 3 and day 6 post dose following media refreshment every 3 days trypan blue dye-based assay; format: functional, organism-based
Procedure, shortened: (§3)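 5 × 10^5 cells in 2 mL medium with 10 μM polyamide. After 3 days an equal volume of fresh medium containing polyamide was added. Living cells counted by 0.4% trypan blue exclusion at days 3 and 6. Significance by one-way ANOVA.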

[8] = system: Human gammaherpesvirus 4; test: Inhibition of Epstein-Barr virus-induced human Daudi cell proliferation assessed reduction in cell viability at 10 uM measured at day 3 and day 6 post dose following media refreshment every 3 days trypan blue dye-based assay; format: functional, organism-based; procedure, shortened: as §3
[9] = system: MOLT-4; test: Cell growth inhibition of human MOLT4 cells at 10 uM measured at day 3 and day 6 following media refreshment every 3 days by trypan blue dye-based assay; format: functional; procedure, shortened: as §3
[10] = system: Human gammaherpesvirus 4; test: Inhibition of Epstein-Barr virus-induced human Daudi cell proliferation after 72 hrs by MTT assay; format: functional; details: human gammaherpesvirus 4, Daudi
Procedure, shortened: (§4)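 Suspension cells seeded at 7 × 10^3 per well, adherent at 3 × 10^3 per well, in quadruplicate across a concentration series. Grown 72 h, then viability relative to control read by MTT. GI50 from sigmoidal dose–response fit; at least triplicate experiments. RPMI-based medium for suspension lines, high-glucose DMEM for MDA-MB-231, both with 10% FBS, 5% CO2, 37 °C.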

[11] = system: Human gammaherpesvirus 4; test: Inhibition of Epstein-Barr virus-induced human Raji cell proliferation after 72 hrs by MTT assay; format: functional; details: human gammaherpesvirus 4, Raji; procedure, shortened: as §4
[12] = system: Human gammaherpesvirus 4; test: Inhibition of Epstein-Barr virus-induced […] cell proliferation after 72 hrs by MTT assay; format: functional; details: human gammaherpesvirus 4, B-95-8, 72 h; procedure, shortened: as §4
[13] = system: NALM-6; test: Cell growth inhibition of human NALM6 cells after 72 hrs by MTT assay; format: functional; details: NALM-6, 72 h; procedure, shortened: as §4
[14] = system: RPMI-8226; test: Cell growth inhibition of human RPMI8226 cells after 72 hrs by MTT assay; format: functional; details: RPMI-8226, 72 h; procedure, shortened: as §4
[15] = system: MOLT-4; test: Cell growth inhibition of human MOLT4 cells after 72 hrs by MTT assay; format: functional; details: MOLT-4, 72 h; procedure, shortened: as §4
[16] = system: Jurkat; test: Cell growth inhibition of human Jurkat cells after 72 hrs by MTT assay; format: functional; procedure, shortened: as §4
[17] = system: MDA-MB-231; test: Cell growth inhibition of human MDA-MB-231 cells after 72 hrs by MTT assay; format: functional; details: MDA-MB-231, 72 h; procedure, shortened: as §4
[18] = system: Raji; test: Inhibition of EBNA1 binding to Epstein-Barr virus OriP DNA in human Raji cells assessed as reduction in EBV copy number at 10 uM after 120 hrs by qRT-PCR analysis; format: cell-based; details: human gammaherpesvirus 4
Procedure, shortened: (§5)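 Raji (5 × 10^5), B95-8 (5 × 10^5) or Daudi (1 × 10^6) cells cultured with 10 μM polyamide. Genomic DNA extracted at intervals (Raji every 24 h). SYBR real-time PCR in triplicate: 95 °C 5 min, then 40 cycles of 95 °C 10 s / 60 °C 30 s, followed by melt curve. EBV copies relative to cellular DNA by ΔΔCt.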

[19] = system: Daudi; test: Inhibition of EBNA1 binding to Epstein-Barr virus OriP DNA in human Daudi cells assessed as reduction in EBV copy number at 10 uM after 120 hrs by qRT-PCR analysis; format: cell-based; details: human gammaherpesvirus 4; procedure, shortened: as §5
[20] = system: human gammaherpesvirus 4; test: Inhibition of EBNA1 binding to Epstein-Barr virus OriP DNA in […] cells assessed as reduction in EBV copy number at 10 uM after 120 hrs by qRT-PCR analysis; format: cell-based; procedure, shortened: as §5
[21] = system: Raji; test: Inhibition of EBNA1 binding to Epstein-Barr virus OriP DNA in human Raji cells at 10 uM after 24 to 48 hrs by chIP assay; format: cell-based; details: human gammaherpesvirus 4
Procedure, shortened: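 Raji cells with 10 μM polyamide, 8 × 10^6 harvested at 0, 24 and 48 h. Formaldehyde fixation, enzymatic chromatin ChIP; 2% input kept. IP overnight with 1 μg anti-EBNA1 or mouse IgG1, magnetic-bead capture. OriP detected by SYBR qPCR (95 °C 5 min; 40 cycles of 95 °C 15 s / 60 °C 60 s). ΔΔCt relative to input.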

[22] = system: Raji; test: Inhibition of EBNA1 binding to Epstein-Barr virus OriP DNA in human Raji cells assessed as reduction in EBNA1 protein expression up to 20 uM after 24 hrs by Western blot analysis; format: cell-based; details: human gammaherpesvirus 4
Procedure, shortened: (§6)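 Raji cells exposed 24 h to 0, 1, 2, 5, 10 or 20 μM. Cells lysed in nondenaturing buffer with protease inhibitors and run on 10% SDS-PAGE, then PVDF. Membranes probed overnight at 4 °C for EBNA1, EBNA2 and GAPDH, HRP secondary 1 h, chemiluminescent detection. At least triplicate.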

[23] = system: Raji; test: Inhibition of EBNA1 binding to Epstein-Barr virus OriP DNA in human Raji cells assessed as reduction in EBNA2 protein expression up to 20 uM after 24 hrs by Western blot analysis; format: cell-based; details: human gammaherpesvirus 4; procedure, shortened: as §6
[24] = system: Human gammaherpesvirus 4; test: Inhibition of Epstein-Barr virus-induced human Raji cell proliferation xenografted in Balb/c mouse assessed as reduction in tumor size at 5 mg/kg, sc administered every 3 days for 25 days and measured every 3 days before drug injection; format: functional, organism-based
Procedure, shortened: (§7)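 Female Balb/c nude mice given 1 × 10^7 Raji cells sc in left flank (in 100 μL serum-free RPMI). Dosing began at tumor ~50 mm3 (L × W × 1/2W). Compound in 100 μL 5% DMSO/0.9% NaCl, injected sc around tumor every 3 days, eight injections; vehicle n = 6, treated groups n = 7. Tumor size and body weight taken before each injection. Tumor DNA analysed by real-time PCR for relative EBV copy number.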

[25] = system: Human gammaherpesvirus 4; test: Inhibition of Epstein-Barr virus-induced human Raji cell proliferation xenografted in Balb/c mouse assessed as reduction in tumor size at 10 mg/kg, sc administered every 3 days for 25 days and measured every 3 days before drug injection; format: functional, organism-based; procedure, shortened: as §7
[26] = system: Human gammaherpesvirus 4; test: Antiviral activity against Epstein-Barr virus positive human Raji cells xenografted in Balb/c mouse assessed as reduction in EBV DNA copy at 5 to 10 mg/kg, sc administered every 3 days for 25 days; format: functional, organism-based; procedure, shortened: as §7
[27] = Toxicity in Balb/c mouse infected with Epstein-Barr virus positive human Raji cells assessed as body weight loss at 5 to 10 mg/kg, sc administered every 3 days for 25 days and measured every 3 days before drug injection; format: organism-based; details: in vivo; procedure, shortened: as §7

Structure (SMILES) | Kd [1] [µM] | Kd [2] [µM] | Kd [3] [µM] | Kd [4] [µM] | fold change (FC) [5] | fold change (FC) [6] | inhibition [7] | inhibition [8] | growth inhibition (GI) [9] | GI50 [10] [µM] | GI50 [11] [µM] | GI50 [12] [µM] | GI50 [13] [µM] | GI50 [14] [µM] | GI50 [15] [µM] | GI50 [16] [µM] | GI50 [17] [µM] | inhibition [18] | inhibition [21] | inhibition [22] | other results
CN(C)CCCNC(=O)c1cc(NC(=O)c2nc(NC(=O)c3cc(NC(=O)c4cc(NC(=O)[C@@H](CCNC(=O)c5cc(NC(=O)c6cc(NC(=O)c7cc(NC(=O)c8nccn8C)cn7C)cn6C)cn5C)NC(=O)CCCOc5ccc(-c6nc7cc(-c8nc9cc(N%10CCN(C)CC%10)ccc9[nH]8)ccc7[nH]6)cc5)cn4C)cn3C)cn2C)cn1C | 0.0228 | 0.747 | 0.0129 | 0.187 | 0.583 | 0.412 | Active | Active | inactive | 4.02 | 8 | 9.42 | 22.2 | 24.5 | 25 | > 100 | > 100 | Active | Active | Dose-dependent effect | inhibition [19]: Active; inhibition [20]: Active; inhibition [23]: Dose-dependent effect; inhibition [24]: Active; inhibition [25]: Active; Activity [26]: Active; Activity [27]: Non-Toxic
CN(C)CCCNC(=O)c1cc(NC(=O)c2nc(NC(=O)c3cc(NC(=O)c4cc(NC(=O)[C@H](N)CCNC(=O)c5cc(NC(=O)c6cc(NC(=O)c7cc(NC(=O)c8nccn8C)cn7C)cn6C)cn5C)cn4C)cn3C)cn2C)cn1C | 0.0015 | 0.0252 | 0.00452 | 0.0206 | 0.646 | 0.524 | Active | Active | inactive | 12.9 | 29.4 | 30.2 | 41.9 | 43.9 | 30.3 | > 100 | > 100 | inactive | inactive | inactive | inhibition [23]: inactive
CN(C)CCCNC(=O)c1cc(NC(=O)c2cc(NC(=O)c3cc(NC(=O)c4cc(NC(=O)[C@@H](CCNC(=O)c5cc(NC(=O)c6cc(NC(=O)c7nc(NC(=O)c8nccn8C)cn7C)cn6C)cn5C)NC(=O)CCCOc5ccc(-c6nc7cc(-c8nc9cc(N%10CCN(C)CC%10)ccc9[nH]8)ccc7[nH]6)cc5)cn4C)cn3C)cn2C)cn1C | 0.335 |  | 0.263 |  | 0.091 | 0.088 |  |  |  |  |  |  |  |  |  |  |  | inactive |  |  | 
